For the data set, the system named is MS2 coat protein. Description: apparent Kd, MS2 coat protein; higher = weaker binding; RNA-MaP array. The essentials: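 On an Illumina sequencing chip, sequenced DNA templates served for transcription of the designed RNAs, which were then bound at room temperature by fluorescently labeled MS2 coat protein at 1.5 nM to 3 μM, with or without input ligand. Apparent Kd is the median of the fits to each cluster's binding curve. Only designs measured on at least 10 clusters were kept.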

Where [1] appears, read: designed as: OFF switch for flavin mononucleotide, no ligand.
Where [2] appears, read: ligand present: flavin mononucleotide, designed as: OFF switch for flavin mononucleotide.
The mark [3] stands for this setting: designed as: ON switch for flavin mononucleotide, no ligand.
Setting [4] is: ligand present: flavin mononucleotide, designed as: ON switch for flavin mononucleotide.
The mark [5] stands for this setting: designed as: OFF switch for tryptophan, no ligand.
[6] abbreviates: ligand present: tryptophan, designed as: OFF switch for tryptophan.
[7] abbreviates: designed as: OFF switch for theophylline, no ligand.
Where [8] appears, read: ligand present: theophylline, designed as: OFF switch for theophylline.
[9] abbreviates: designed as: ON switch for theophylline, no ligand.
[10] abbreviates: ligand present: theophylline, designed as: ON switch for theophylline.

Usually apparent Kd stands for a dissociation constant that holds for the conditions of the assay.

In the case of “GCUCACAUGAGGAUCACCCAUGUCACGAGGUGAUGAUGAACAAGAAGGAAACUCAUAUGAUCAGUUUAGGAUAUUGCCCAGCGA”, the “apparent Kd” value is 791 nM under setting [1] and 460 nM under setting [2].

In the case of “CCGACUCGCGUAGAGGAUAUGUAAUAAAAUACAUGAGGAUCACCCAUGUGAGACCGGGUGUCUCCACAGAAGGCUAUCGUGUCGUA”, under setting [3], the “apparent Kd” value was determined as 133 nM. With “ACCCGAGAUACAGGAUAUGCGUCCGCGUGAGCCAUGGUUAAAGCACAUGAGGAUCACCCAUGUUGGCAGAAGGGAAUCUCAUGA”, the “apparent Kd” value came to 53.7 nM under setting [1] and 19.3 nM under setting [2]. The corresponding values for “GCUGUAAAGGAGAAGGUGAAUCGUAAGCUUGGUCAAGGAUAUCCGACUGGACAUGGCUGCAGACAUGAGGAUCACCCAUGUGCG” are 237 nM and 113 nM. The matching figures for “ACUGAGUAAGGAUAUCCAUCAUACUAACGACGCGGAAAGAAGGAGAAGGUACAUGAGGAUCACCCAUGUGAAAA”: 12.3 nM and 11.1 nM.

“GUGAAGAUCCUAGGAUAUGAGACACCCGUAAGCUCAGAAGGAGGACGCGUAGAGGGUAACAUGAGGAUCACCCAUGUGAGUAAG”: the “apparent Kd” value is 16.9 nM under setting [3] and 12.2 nM under setting [4]. The matching figures for “CGUUAAGAACAGAAGGCCGAGAUAAUGUUCAGCGGAGGAUAUGUGGAAGAUAGAACAUGAGGAUCACCCAUGUCAACUAGUACC”: 6.01 nM and 5.82 nM. The matching figures for “UGACUAAAGGAGAAGGGCCACUCCAUUACUUCGGCAGGAUAUCCAUAAACAUGAGGAUCACCCAUGUACAUACAUUGGACGGCG”: 8.62 nM and 7.73 nM. In the case of “GGCCAGGCAGCGGCCGCCACUUAGUGGGCCGAAUGUCCUUUGCUGAACAUGAGGAUCACCCAUGUAAGGACCGGGCUGUUCCGCA”, the “apparent Kd” value amounted to 30.5 nM under setting [5] and 69.5 nM under setting [6]. In the case of “ACAUCGAGGCGAGGAUAUAUGACAUGAGGAUCACCCAUGUCUGCGUGAUCGUCGAACAAAUGUUCAUAGAAGGCGCUAGAAAUG”, the “apparent Kd” value runs as follows: under setting [1], 112 nM; under setting [2], 20.6 nM. On to “CAAGCACCAACCGAUACCAGCUUAGUAGUAUGCUCAUUAAACAUGAGGAUCACCCAUGUGAGCCCUUGGCAGCGGAUUUCCCUGC”, for which the “apparent Kd” value reads like this: under setting [7], 13.3 nM; under setting [8], 20.7 nM.

With “CGUAUUGCUCGUUAGGAUAUCCAAUCUGAAACAUGAGGAUCACCCAUGUAGCCAGCAUCACAUGAGGAGAAGGAACAAGAUAAACG”, the “apparent Kd” value by setting is: under setting [3], 16.6 nM; under setting [4], 8.89 nM. The matching figures for “UAUCGAAGGUUUAAGGAUAUCGGCAGGCUCACAUGAGGAUCACCCAUGUCGCGAACAUCGCGCUACGAGAAGGUAAUCUUGAUGCA”: 58.9 nM and 24.3 nM. Turning to “CCCAAGCCAGCUGAUACCAGUGACGUGGUCAGAAUGUGCGACAUGAGGAUCACCCAUGUACACCCUUGGCAGCAGUAGAACGGUU”, the “apparent Kd” value amounted to 14.4 nM under setting [7] and 51.7 nM under setting [8].

For the sequence “CAUGCUUGCGAGGAUAUAAGGUUCUCCCUGUUCUUAGAAGGCGCAACAUGAGGAUCACCCAUGUUCCUACCGAA”, the “apparent Kd” value reads like this: under setting [1], 43 nM; under setting [2], 283 nM. On to “CACGAUACUACAGGAUAUGCCGGUUACCAAUCUGCAGAAGGGUAGAUUAGUCUAACAUGAGGAUCACCCAUGUACCUCUCAUGU”, for which the “apparent Kd” value came to 208 nM under setting [1] and 248 nM under setting [2]. On to “GGUCAACGAUUUUACAUGAGGAUCACCCAUGUUACGGUCGCCGAGGAUAUGUCAGGAUUAUCACAACAGAAGGCGGAAGACACC”, for which the “apparent Kd” value by setting is: under setting [3], 16.5 nM; under setting [4], 9.4 nM. The corresponding values for “CCAUGCGAUAUAGUGAUACAUGAGGAUCACCCAUGUAAAGUGAGAAGGCCAAAUUAAUACUAAGUGGAGGAUAUCAUCGUGAGC” are 53 nM and 20.7 nM. The matching figures for “ACAGUACAUGAGGAUCACCCAUGUAGAAGAUGCUCAGGAUAUUGUGAGUCAGGUUAUGUACAAGAAGGGAGGCACG”: 25.4 nM and 14.1 nM. In the case of “AGGUCCGGAGAGAAGGCCGACUUUGUAAUACACGGAGGAUAUCUACCACAUGAGGAUCACCCAUGUCCACACCGCAAGUUGUAA”, the “apparent Kd” value is, setting by setting: under setting [3], 15 nM; under setting [4], 10.8 nM. “UCGUUGCCAUGAGGAUAUCGUGUCAAGACAGGCAAGUGACCGUACAUGAGGAUCACCCAUGUAAACGAGAAGGCAUAGUCAUGG”: the “apparent Kd” value stood at 17 nM under setting [1] and 13.9 nM under setting [2].

As to “GCACAAUUAGGAUAUACAUGGGUAUAGGGUGAGACGAAUGCACAUGAGGAUCACCCAUGUAGAAGGAAUCGUCA”, the “apparent Kd” value under setting [1] amounted to 303 nM and the “apparent Kd” value under setting [2] was 332 nM. For “GGGCGACUGCAAGGAUAUCUCGAAGUGAGUGGCAGAGAAGGUGCACGUACAUGAGGAUCACCCAUGUGAACUUAUUGGUCAAGG”, the “apparent Kd” value runs as follows: under setting [1], 25.2 nM; under setting [2], 21.9 nM. In the case of “GUGCAGUUAUUAGGAUAUAAGACAUGGGACAUGAGGAUCACCCAUGUCGUAAGAAAUACCGUUGAUUAGAAGGAAUUCCGGCAC”, the “apparent Kd” value worked out at 1010 nM under setting [3] and 283 nM under setting [4]. Consider “CCAAUAUCUAUAGGAUAUCAAUGACCAAACUGAACAUGAGGAUCACCCAUGUAGUGAGUGACUUAUGAGAAGGAUAGACGUACC”, for which the “apparent Kd” value runs as follows: under setting [3], 104 nM; under setting [4], 22.9 nM.

Regarding “AUCAUGUAAGGAUAUGCCGAACCUGUUUUGUCGCGGUUAAAGCAGAAGGUACAUGAGGAUCACCCAUGUUAAAU”, the “apparent Kd” value came to 56.2 nM under setting [1] and 54.4 nM under setting [2]. Regarding “GUGAAGUUAGUGAGCGUUAGUCAAGCCAAACGAGGACCGGUACGGCCGCCACUCGCGCAUCGACAUGAGGAUCACCCAUGUGCCG”, the “apparent Kd” value reads like this: under setting [5], 14.6 nM; under setting [6], 17.7 nM. On to “ACCGGCACCUAGGAUACCAGAUCCACAACAAACAUGAGGAUCACCCAUGUAUAAAGUGGUAUCCCUUGGCAGCCUGUGACAAUCG”, for which the “apparent Kd” value reads like this: under setting [9], 16.5 nM; under setting [10], 14.8 nM. As to “ACCUCAAUGGAUGAUACCAGCUCAAGGACGAACAUGAGGAUCACCCAUGUGACGUGGUGUAGCCCUUGGCAGCAUACUGACACCU”, the “apparent Kd” value by setting is: under setting [9], 39.4 nM; under setting [10], 21.3 nM. Consider “UUACAGAAAGGAUAUACAUGAGGAUCACCCAUGUAGUAUGAGUUGGUGAGAGUUCGUGGUAGAAGGUUCCGCAA”, for which the “apparent Kd” value under setting [1] is 53 nM and the “apparent Kd” value under setting [2] is 55.2 nM. Regarding “CCUUCAGAUGAGAAGGCCAUCUACGGCUGGACACGGCAGUAACAUGAGGAUCACCCAUGUUUAAUGGAGGAUAUCAACGGAAGC”, the “apparent Kd” value stood at 12.3 nM under setting [3] and 8.94 nM under setting [4]. In the case of “CAUUGGGUCAGUUCGACAUGAGGAUCACCCAUGUAGUUAACGAGAAGGAGUACCAGCCUAAGUGACUAGGAUAUCGAUAAGUGG”, the “apparent Kd” value is, setting by setting: under setting [1], 37.3 nM; under setting [2], 38.7 nM. For “UAGCUGCUUCAGAAGGCCGUUGGGUGAAAACGCUCCGGGUGCCACAUGAGGAUCACCCAUGUUUCGGAGGAUAUGAAAGCAUCC”, the “apparent Kd” value is, setting by setting: under setting [1], 47.8 nM; under setting [2], 201 nM. The corresponding values for “AGUGGUGGGAAGGAUAUCUUCCGGCGUUAGCCUAGAGAAGGUCCCACAUGAGGAUCACCCAUGUUGACAUCGGU” are 373 nM and 183 nM. Consider “UAAGUACGACAGAAGGGAUGAAAUUAUAACAAAUCAGGAUAUGUGAGUUACCAAUGCAAGCAUUACAUGAGGAUCACCCAUGUG”, for which the “apparent Kd” value runs as follows: under setting [3], 16.9 nM; under setting [4], 10.1 nM. The matching figures for “UCACGUCGCCGAGGAUAUGAUUACCGCUCUCCAUCAGAAGGCGGCGCGUGGUCCACAACAUGAGGAUCACCCAUGUCGAUUGAG”: 64.9 nM and 10.7 nM.

The record behind these values is the EternaBench riboswitch data.
